Results as given in ChEMBL document CHEMBL1143141, “Regioselective synthesis and antitumor screening of some novel N-phenylpyrazole derivatives” (Bioorg Med Chem, 2008).
In brackets after ≈: the same amount, converted by molar mass.

Experiments:
Ehrlich [1] = assay: Antitumor activity against mouse Ehrlich ascites carcinoma cells; format: functional, cell-based
How it was run: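 Ehrlich ascites carcinoma cell suspension was exposed to test compound at three levels (25, 50, 100) for 2 h. Nonviable cells were counted by trypan blue exclusion, using a 1:10 water dilution of a 1 g/100 ml dye stock. The IC50 was calculated against a saline control group. Doxorubicin served as positive control.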

Ehrlich [2] = assay: Antitumor activity against mouse Ehrlich ascites carcinoma cells at 25 ug/ml relative to doxorubicin after 2 hrs; format: functional
How it was run: (§1)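 Ehrlich ascites carcinoma cell suspension was exposed to compound for 2 h. Percent nonviable cells was scored by trypan blue dye exclusion. Potency was calculated from the percentage change relative to doxorubicin, which served as reference. Data are means with SE. Treated and control tubes were compared by one-way ANOVA with Duncan's multiple range test.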

Ehrlich [3] = assay: Antitumor activity against mouse Ehrlich ascites carcinoma cells at 100 ug/ml relative to doxorubicin after 2 hrs; format: functional; how it was run: as §1
Ehrlich [4] = assay: Antitumor activity against mouse Ehrlich ascites carcinoma cells at 50 ug/ml relative to doxorubicin after 2 hrs; format: functional; how it was run: as §1

Structure (SMILES)	IC50 (Ehrlich [1])	Activity (Ehrlich [2])	Activity (Ehrlich [3])	Activity (Ehrlich [4])
CC(=O)c1nn(-c2ccccc2)cc1C(=O)c1c(C(=O)Nc2ccccc2)nn(-c2ccccc2)c1C	> 100 µg/mL	0%	20%	5%
CCOC(=O)c1nn(-c2ccccc2)cc1C(=O)c1c(C(=O)Nc2ccccc2)nn(-c2ccccc2)c1C	> 100 µg/mL	0%	10%	0%
CC(=O)c1c(C(=O)Nc2ccccc2)nn(-c2ccccc2)c1C		0%	0%	0%
CCOC(=O)c1nn(-c2ccc(Br)cc2)cc1C(=O)c1c(C(=O)Nc2ccccc2)nn(-c2ccccc2)c1C	> 100 µg/mL	0%	20%	10%
CCOC(=O)c1nn(-c2ccc([N+](=O)[O-])cc2)cc1C(=O)c1c(C(=O)Nc2ccccc2)nn(-c2ccccc2)c1C		0%	0%	0%
CC(=O)c1nn(-c2ccc(Br)cc2)cc1C(=O)c1c(C(=O)Nc2ccccc2)nn(-c2ccccc2)c1C	> 100 µg/mL	0%	25%	15%
CC(=O)c1nn(-c2cccc(C)c2)cc1C(=O)c1c(C(=O)Nc2ccccc2)nn(-c2ccccc2)c1C	100 µg/mL (≈ 199 µM)	0%	20%	10%
Cc1c(C(=O)/C=C/N(C)C)c(C(=O)Nc2ccccc2)nn1-c1ccccc1	> 100 µg/mL	0%	10%	5%
CC(=O)c1nn(-c2ccc(C)cc2)cc1C(=O)c1c(C(=O)Nc2ccccc2)nn(-c2ccccc2)c1C	> 100 µg/mL	0%	10%	5%
Cc1c(C(=O)c2cn(-c3ccccc3)nc2-c2ccccc2)c(C(=O)Nc2ccccc2)nn1-c1ccccc1		0%	0%	0%
COc1cccc2c1C(=O)c1c(O)c3c(c(O)c1C2=O)C[C@@](O)(C(=O)CO)C[C@@H]3O[C@H]1C[C@H](N)[C@H](O)[C@H](C)O1 [DOXORUBICIN]	35 µg/mL (≈ 64.4 µM)	20%	100%	55%
Cc1c(C(=O)c2cn(-c3ccccc3)nc2C(=O)Nc2ccccc2)c(C(=O)Nc2ccccc2)nn1-c1ccccc1	70 µg/mL (≈ 124 µM)	5%	35%	20%
